Laboratory results published in ChEMBL document CHEMBL4477184, “Pelianthinarubins A and B, Red Pyrroloquinoline Alkaloids from the Fruiting Bodies of the Mushroom Mycena pelianthina” (J Nat Prod, 2016).
Activity calls are given as the source filed them.

Key:
Format in all cases: functional, organism-based
Brevibacillus brevis = assay: Antibacterial activity against Bacillus brevis after 24 hrs by plate diffusion assay
How it was run: (§1)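 Paper discs (6 mm diameter, 0.5 mm thick) were loaded with 0.1 or 0.5 mg of sample dissolved in distilled water and dried under sterile conditions. The discs were then placed on agar plates inoculated with the test bacterium and incubated at 37 °C for 24 h.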

Cladosporium cucumerinum = assay: Antifungal activity against Cladosporium cucumerinum after 48 hrs by plate diffusion assay
How it was run: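 Disc diffusion assay. Paper discs (6 mm) were loaded with 0.1 or 0.5 mg of sample from distilled water and dried under sterile conditions. The discs were laid on agar plates inoculated with Cladosporium cucumerinum, and the plates were incubated at 18 °C for 48 h.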

Folsomia candida = assay: Insecticidal activity against Folsomia candida
Lepidium sativum = assay: Herbicidal activity against Lepidium sativum
Bacillus subtilis = assay: Antibacterial activity against Bacillus subtilis after 24 hrs by plate diffusion assay; how it was run: as §1
Escherichia coli = assay: Antibacterial activity against Escherichia coli after 24 hrs by plate diffusion assay; how it was run: as §1

Measured: Activity

C[N+](C)(C)[C@H](C(=O)O)[C@H](O)c1cn([C@@H]2CCN3C4=C2C(=O)C(=O)c2[nH]cc(c24)C[C@H]3C(=O)O)cn1
inactive: Brevibacillus brevis | Cladosporium cucumerinum | Folsomia candida | Lepidium sativum | Bacillus subtilis | Escherichia coli

C[N+](C)(C)[C@@H](Cc1cn([C@@H]2CCN3C4=C2C(=O)C(=O)c2[nH]cc(c24)C[C@H]3C(=O)O)cn1)C(=O)O
inactive: Brevibacillus brevis | Cladosporium cucumerinum | Folsomia candida | Lepidium sativum | Bacillus subtilis | Escherichia coli
